# An excerpt weighted towards active compounds, which were near 2.5% of everything screened.
# zfTRPN1 agonist: zebrafish TRPN1 channel agonists, primary screen, cell-based, HEK293, calcium fluorescence. transient receptor potential cation channel N1 (TRPN1/NompC), Danio rerio. HEK293 zebrafish TRPN1-YFP, Fluo-8 calcium fluorescence; 100% = response to 87 µM carbachol. activation, % at 3 µM. 0.18% of 220,000 active. AID 1424, 2008;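 active means activation above its plate's cutoff, the mean activation of test wells on that plate plus 3 SD, cut at about 19% in these data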
#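 System: zebrafish TRPN1-YFP in HEK293 cells / Dosing: 3 µM single point / Timing: dye loading 1 h at 37 °C, then 30 min room temperature / Signal: Fluo-8 calcium fluorescence, excitation 470-495 nm, emission 515-575 nm / Read-out basis: percent activation from peak over basal fluorescence ratio, control-normalized / Control set: high carbachol 87 µM, low DMSO alone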
# OX1R antag-1: antagonists of human orexin 1 receptor (OX1R); Orexin/Hypocretin receptor type 1 (Homo sapiens), O43613; OX1R-expressing cells, FRET antagonist read-out; inhibition, % at 6.6 µM; 1.8% of 330,000 active; in the data active means inhibition mostly above about 38%, no sharp cut-off; inactive means mostly below about 40%
# TRPML3 ag: human TRPML3 channel agonists, primary screen, cell-based, HEK293 TRPML3-YFP, Fluo-8 calcium fluorescence, 3 µM; AID 1448, 2008; 100% = the carbachol control signal; 0.29% of 220,000 active; Mucolipin-3 (Homo sapiens), Q8TDD5; activation, % at 3 µM;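 active means activation above its plate's cutoff, the mean activation of the plate's test wells plus 3 SD, cut at about 12% in these data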
# Target sequence (Q8TDD5 whole entry, looked up): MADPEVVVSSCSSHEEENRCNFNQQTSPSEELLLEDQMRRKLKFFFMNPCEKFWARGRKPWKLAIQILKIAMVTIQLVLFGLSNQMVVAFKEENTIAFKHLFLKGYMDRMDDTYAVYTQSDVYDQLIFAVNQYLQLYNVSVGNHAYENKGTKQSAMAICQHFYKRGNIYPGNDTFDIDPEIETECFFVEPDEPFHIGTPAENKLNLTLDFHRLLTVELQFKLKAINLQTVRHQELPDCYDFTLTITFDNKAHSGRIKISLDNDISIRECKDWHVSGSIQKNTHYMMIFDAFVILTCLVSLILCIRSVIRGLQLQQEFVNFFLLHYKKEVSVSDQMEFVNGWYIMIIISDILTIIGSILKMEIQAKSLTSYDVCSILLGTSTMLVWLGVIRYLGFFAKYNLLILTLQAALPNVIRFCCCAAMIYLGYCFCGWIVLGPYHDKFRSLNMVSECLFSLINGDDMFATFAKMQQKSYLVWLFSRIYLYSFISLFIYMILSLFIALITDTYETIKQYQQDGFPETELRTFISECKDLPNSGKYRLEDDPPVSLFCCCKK
#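 Test system – HEK293 line with stable expression of human TRPML3-YFP channel · Control set – carbachol 87 µM final as high control (100%), DMSO as low control (0%) · Signal – Fluo-8 calcium dye fluorescence, ex 470-495, em 515-575 nm · Incubation – 1-h 37 °C dye load, 5-s basal, 120-s post-compound reads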
# CHO parental Ca: ATP-evoked calcium signal inhibitors, parental CHO, primary screen, counter-screen for OX1R antagonist project, cell-based, fluorescence, Fluo-8 calcium dye; parental CHO-K1, ATP-induced calcium, Fluo-8 fluorescence; inhibition, % at 5.6 µM; 0.63% of 330,000 active;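 active means inhibition above that plate's mean sample inhibition plus 3 SD, cut at about 26% in these data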
#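 Test system: untransfected parental CHO cell line; also added: ATP stimulus; dosing: 5.6 µM, single dose; signal: calcium-sensitive Fluo-8 fluorescence; measure: percent inhibition of ATP-evoked calcium rise, normalized to controls; benchmarks: low control ATP plus DMSO, high control DMSO only; replication: one well per compound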
# OX1R antag-2: OX1R (HCRTR1) antagonists, primary screen, fluorescence, CHO/OX1R cells, Fluo-8 calcium, orexin A; Orexin/Hypocretin receptor type 1 (Homo sapiens), O43613; inhibition, % at 5 µM; Fluo-8 calcium fluorescence; 0.43% of 330,000 active;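 active means inhibition above its plate's threshold, mean inhibition of all tested compounds on the plate plus 3 SD, cut at about 37% in these data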
# OX1R HTRF confirm: OX1R (HCRTR1) antagonists, confirmation, cell-based, HTRF | shares compounds with OX1R antag-1 | AID 492964, 2010 | OX1R-expressing cells, HTRF antagonist assay | 49% of 1,800 active | inhibition, % at 6.6 µM; in the data active means inhibition above about 55%;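 further: CHO cells expressing OX1R stimulated with orexin A at about EC80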
# CHO-K1 HTRF cnt: signal inhibition in parental CHO-K1 cells, counter-screen for OX1R antagonist project, cell-based, HTRF | shares compounds with OX1R antag-1 | HTRF counterscreen | inhibition, % at 6.6 µM | 48% of 1,800 active | AID 493232, 2011; in the data active means inhibition above about 17%
# A number is an active result; n = inactive; x = no result shown.
SMILES,zfTRPN1 agonist,OX1R antag-1,TRPML3 ag,CHO parental Ca,OX1R antag-2,OX1R HTRF confirm,CHO-K1 HTRF cnt
COc1ccc(NC(=O)Cn2cnc3sc(C)c(S(=O)(=O)N4CCOCC4)c3c2=O)cc1Cl,x,n,x,n,n,x,x
COC(=O)c1c(=O)n(O)c2ccc(OC)cc2[n+]1[O-],n,88,n,n,n,n,47
COCCOC(=O)C1=C(C)NC(C)=C(C(=O)OCCOC)C1/C=C/c1ccccc1OC,n,78,n,n,n,n,n
N#Cc1cc2[nH]c3ccccc3c2[n+](-c2ccc([N+](=O)[O-])cc2)c1N,n,124,n,n,n,n,38
CCN(C(=O)Cn1c(=O)oc2ccccc21)c1ccc(C)c(C)c1,x,n,x,n,n,x,x
CCN(C(=O)COC(=O)C1CCN(S(=O)(=O)c2ccc3c(c2)OCCO3)CC1)C1CCCCC1,x,n,x,n,n,x,x
CCC(C)NC(=O)C1CCN(S(=O)(=O)c2cc([N+](=O)[O-])ccc2Cl)CC1 (stereo not given),n,n,n,n,n,x,x
COc1ccc(OC)c(NC(=O)CSc2nc(N3CCOCC3)nc(N3CCOCC3)n2)c1,x,n,x,n,n,x,x
CCOc1ccc(NC(=O)c2ccc3c(=O)n(-c4ccc(OC)cc4OC)c(=S)[nH]c3c2)cc1,x,n,x,n,n,x,x
O=[N+]([O-])c1ccc(C[n+]2ccc(Cc3ccccc3)cc2)cc1,n,111,n,n,n,73,48
CCN(CC)c1ccc(NC(=O)c2cc3ccccc3o2)c(C)c1,n,80,n,n,n,59,n
CC1CCCCC1NC(=O)c1cccc(N2C(=O)C3C4C=CC(C4)C3C2=O)c1 (stereo not given),x,n,x,n,n,x,x
CCOC(=O)c1cc2c(=O)n3ccccc3nc2n(C(C)C)c1=NC(=O)c1ccco1,n,n,n,n,n,x,x
Cc1cc(C)c2nc(N3CCN(C(=O)c4ccco4)CC3)sc2c1,x,82,x,n,n,n,n
Nc1ccc2oc(-c3cccc4ccccc34)nc2c1,n,82,n,n,n,68,n
CCC(=O)N1CCc2cc(-c3csc(NC(=O)c4ccco4)n3)ccc21,x,94,x,n,n,66,n
Cc1cc(NC(=O)c2cc(-c3ccncc3)nc3ccccc23)ccc1Br,x,n,x,n,n,x,x
Cc1ccc2nc(C)c3c(c2c1)OC(C(C)(Cl)Br)C3 (stereo not given),n,n,n,n,n,x,x
CCCS(=O)(=O)N1CCCC(C(=O)NCCCN(Cc2ccccc2)C(C)C)C1 (stereo not given),n,107,n,n,n,n,n
Cc1ccc(C(=O)NCCc2nnc3ccc(NCc4ccc5c(c4)OCO5)nn23)cc1,x,n,x,n,n,x,x
CCOC(=O)c1c(C)[nH]c(C(=O)COC(=O)c2ccco2)c1C,x,n,x,n,n,x,x
c1cncc(-c2nnc(-c3cccnc3)nn2)c1,n,88,n,n,n,n,28
O=C(Nc1ccc(F)cc1)Nc1csc2ccccc12,n,n,n,n,n,x,x
COc1ccccc1C(=O)NCC(=O)N=Nc1c(O)n(C(C)C)c2ccccc12,x,93.3,x,n,n,75.7,n
O=C(c1nc2nc(-c3ccccc3)cc(C(F)(F)F)n2n1)N1CCOCC1,n,77,n,n,n,n,27
SMILES,zfTRPN1 agonist,OX1R antag-1,TRPML3 ag,CHO parental Ca,OX1R antag-2,OX1R HTRF confirm,CHO-K1 HTRF cnt
O=C(/C=C/c1ccc([N+](=O)[O-])cc1)Nc1cccnc1,n,95,n,n,n,n,27
O=c1c[n+]([O-])c2ccccc2n1OCc1ccccn1,n,129,n,n,n,n,55
COc1cc2ncc(S(=O)(=O)c3ccccc3)c(N3CCCC(C)C3)c2cc1OC (stereo not given),x,n,x,n,n,x,x
CC(=O)Nc1ccc(NC(=O)CSc2nnc3ccc(-c4ccccn4)nn23)cc1,x,n,x,n,n,x,x
Cc1cc(C)c(C#N)c(SCc2nnc(-c3ccccc3)o2)n1,n,81,n,n,n,n,n
COCCCNC(=O)/C=C1\Sc2ccccc2N(Cc2ccccc2F)C1=O,n,86,n,n,n,77,n
CCC(=O)N1CCN(c2ccc(NC(=O)c3cc4ccccc4o3)cc2Cl)CC1,n,81,n,n,n,n,n
COC(=O)c1ccccc1NC(=O)C(C)Oc1ccccc1 (stereo not given),n,n,n,n,n,x,x
O=C1NC(=O)/C(=C\c2ccc(Oc3ccc([N+](=O)[O-])cn3)cc2)S1,n,77,n,n,n,n,n
CCN(CC)C(=O)CN1CCN(Cc2ccc3c(c2)OCO3)CC1,x,n,x,n,n,x,x
Cc1ccc(C(=O)NNC(=O)c2ccc(NS(=O)(=O)c3cccs3)cc2)o1,x,n,x,n,n,x,x
COc1ccc(CNC(=O)COC(=O)CN2C(=O)COc3ccccc32)cc1,x,n,x,n,n,x,x
Cc1ccc(Nc2nc3nonc3[nH]c2=O)cc1C,n,78,n,n,n,n,n
Cc1ccc2c(c1)c1c(c(=O)n(-c3ccccc3C)c(=O)n1CC(=O)NCC1CCCO1)n2C (stereo not given),x,n,x,n,n,x,x
N#CC1=C(N)Oc2c(ccc3cccnc23)C1c1cccnc1 (stereo not given),n,96,n,n,n,n,n
Cc1ccc(NC(=O)c2ccc([N+](=O)[O-])o2)c(C)c1,n,n,n,n,n,x,x
CN(Cc1nc2ccccc2c(=O)[nH]1)C(=O)COc1ccccc1Cc1ccccc1,x,n,x,n,n,x,x
Cc1cc(=O)[nH]c2c(C)cc(S(=O)(=O)Nc3ccc(O)cc3)cc12,x,n,x,n,n,x,x
CCC1=Nc2ccccc2-c2nnc(SC)nc2O1,n,197,n,n,n,68,95
O=c1cc(/C=C/c2c(F)cccc2Cl)[nH]c2ccccc12,n,90,n,n,n,90,n
C[n+]1cnc(-c2ccccc2)cc1-c1ccccc1,n,85,n,n,n,n,64
N#CC(C#N)=Cc1c[nH]c(=O)c(C#N)c1Nc1ccccc1,x,88,x,n,n,n,62
Cc1nnc(N/N=C/c2ccccc2O)n1N,n,160,n,n,n,n,n
